Results published in publication PMC10839140 (Iranian Journal of Medical Sciences, 2024).
Like-named read-outs stand apart in the source and are kept apart here.

Experiments:
[1] = system: SkBr3 breast cancer cell line; assay: Apoptosis analysis, annexin V-FITC/PI flow cytometry, SkBr3 cells; assay type: cell-based, human; details: PINO 575 μM, LARI 500 μM
[2] = system: SkBr3 breast cancer cell line; assay: Real-time PCR of apoptosis and cell cycle genes, SkBr3 cells; assay type: cell-based, human; details: 24 and 48 hours, PINO 575, LARI 500, PTOX 0.175 μM, vs untreated cells
How it was run: (§1)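 Cells grown at 37 °C, 5% CO₂: HEK-293 in DMEM/F12 with 10% FBS and penicillin/streptomycin, SkBr3 in supplemented DMEM. Vehicle control was methanol at 1% v/v final. Total RNA was DNase I-treated, and 3 µg was reverse-transcribed. Real-time PCR used GAPDH as the internal control and no-cDNA negative controls. Fold change was calculated by 2^-ΔΔCT, as the mean±SD of three experiments.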

[3] = system: fibroblast cell line; assay: Apoptosis analysis, annexin V-FITC/PI flow cytometry, fibroblast cells; assay type: cell-based; details: PINO 575 μM, LARI 500 μM
[4] = system: HEK-293 cell line; assay: MTT cytotoxicity assay, HEK-293 cells; assay type: cell-based; details: for IC50: read-out: half-maximal inhibitory concentration
[5] = system: fibroblast cell line; assay: MTT cytotoxicity assay, fibroblast cells; assay type: cell-based; details: for percentage of cell viability was reduced by: fibroblast cells treated for 48 hours (abstract; concentration not stated there); for IC50: read-out: half-maximal inhibitory concentration, Fibroblast
[6] = system: HEK-293 cell line; assay: Apoptosis analysis, annexin V-FITC/PI flow cytometry, HEK-293 cells; assay type: cell-based; details: PINO 575 μM, LARI 500 μM
[7] = system: SkBr3 breast cancer cell line; assay: MTT cytotoxicity assay, SkBr3 cells; assay type: cell-based, human; details: read-out: half-maximal inhibitory concentration
[8] = system: HEK-293 cell line; assay: Real-time PCR of apoptosis and cell cycle genes, HEK-293 cells; assay type: cell-based; details: 24 and 48 hours, PINO 575, LARI 500, PTOX 0.175 μM, vs untreated cells
How it was run: as §1

Compound | increase of apoptosis compared to control cells ([1]; SKBR3, 24 hours) [fold] | increase of apoptosis compared to control cells ([1]; SKBR3, 48 hours) [fold] | expression of pro-apoptotic BAX and FAS genes and CDKN1A inhibitory gene [2] | increase of apoptosis compared to control cells ([3]; 24 hours) [fold] | increase of apoptosis compared to control cells ([3]; 48 hours) [fold] | percentage of cell viability was reduced by [5] [%] | increase of apoptosis compared to control cells ([6]; HEK-293, 24 hours) [fold] | increase of apoptosis compared to control cells ([6]; HEK-293, 48 hours) [fold] | expression of pro-apoptotic BAX and FAS genes and CDKN1A inhibitory gene [8] | IC50 ([4]; Homo sapiens, HEK293, 24 h) [µM] | IC50 ([4]; Homo sapiens, HEK293, 48 h) [µM] | IC50 ([5]; 24 h) [µM] | IC50 ([5]; 48 h) [µM] | IC50 ([7]; Homo sapiens, SK-BR-3, 24 h) [µM] | IC50 ([7]; Homo sapiens, SK-BR-3, 48 h) [µM] | other results
Pinoresinol | 9 | 11 | significantly overexpressed | 5.2 | 10.5 | 49 | 6.6 | 9 | significantly overexpressed |  |  |  |  |  |  | cell viability ([4]; HEK-293, 48 hours, PINO at 575 μM, LARI at 500 μM): 49%; IC50 ([4]; HEK-293, 24-hour treatment, MTT): 600 µM; IC50 ([4]; HEK-293, 48-hour treatment, MTT): 550 µM; cell viability ([5]; fibroblast, 48 hours, PINO at 575 μM, LARI at 500 μM): 49%; IC50 ([5]; 48-hour treatment, MTT): 550 µM; IC50 ([7]; SkBr3, 24-hour treatment, MTT): 675 µM; IC50 ([7]; SkBr3, 48-hour treatment, MTT): 575 µM
COc1cc([C@@H]2c3cc4c(cc3[C@H](O)[C@H]3COC(=O)[C@H]23)OCO4)cc(OC)c1OC [Podophyllotoxin, reference compound] |  |  | significantly overexpressed |  |  | 36 |  |  | significantly overexpressed | 0.15 | 0.075 | 0.175 | 0.075 | 0.3 | 0.175 | cell viability was reduced by up to ([5]; fibroblast, 48 hours, PTOX at 0.175 μM): ≤ 36%
COc1cc(C[C@H]2CO[C@H](c3ccc(O)c(OC)c3)[C@H]2CO)ccc1O [Lariciresinol, lariciresinol] | 10.7 | 12.7 | significantly overexpressed | 7.4 | 20.2 | 47 | 6.7 | 7.4 | significantly overexpressed | 550 | 475 | 475 | 400 | 600 | 500 | 
